Screening results: PubChem BioAssay, several laboratories
DNMT1 inh: inhibitors of human DNMT1; P26358; DNMT1 molecular beacon, Hinp1I cleavage, fluorescence; inhibition (reported as % activation of signal), % at 10 µM; 0.83% of 360,000 active; AID 588458; in the data active means inhibition above about 50%
MBD2 DNA inh: inhibitors of human MBD2 binding to methylated oligonucleotide; Q9UBB5; TR-FRET; inhibition, % at 4.4 µM; 0.31% of 370,000 active; AID 686964; in the data active means inhibition above about 13%
NS3 helicase inh: inhibitors of Hepatitis C virus NS3 helicase. 0.56% of 290,000 active. NS3 helicase DNA unwinding, Cy5 molecular beacon fluorescence. inhibition, % at 10.9 µM;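 active means inhibition above the mean of all tested compounds plus 3 SD, set per campaign, cut at about 35% in these data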;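 further: 0% = DMSO wells and 100% = thioflavine S control wells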
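System: NS3 helicase fragment of HCV / Schedule: 1 h at 25 °C / Control set: DMSO alone as 0% and 110 µM thioflavine S as 100% / Reagent: Cy5/quencher beacon DNA duplex and ATP to start / Technique: Cy5 fluorescence / Replication: singlicate / Evaluation: % inhibition of end-to-start signal ratio versus controls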
UHRF1 binding: human UHRF1 methylated DNA binding inhibitors | 0.75% of 370,000 active | UHRF1 binding to methylated oligo, TR-FRET | AID 687016 | inhibition, % at 4.4 µM; in the data active means inhibition above about 21%;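 further: UHRF1 SRA domain binding a hemimethylated CpG hairpin DNA probe; 0% = median of test compound wells and 100% = reference inhibitor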
Target sequence (Q96T88 whole entry, looked up, the tested form may be a part): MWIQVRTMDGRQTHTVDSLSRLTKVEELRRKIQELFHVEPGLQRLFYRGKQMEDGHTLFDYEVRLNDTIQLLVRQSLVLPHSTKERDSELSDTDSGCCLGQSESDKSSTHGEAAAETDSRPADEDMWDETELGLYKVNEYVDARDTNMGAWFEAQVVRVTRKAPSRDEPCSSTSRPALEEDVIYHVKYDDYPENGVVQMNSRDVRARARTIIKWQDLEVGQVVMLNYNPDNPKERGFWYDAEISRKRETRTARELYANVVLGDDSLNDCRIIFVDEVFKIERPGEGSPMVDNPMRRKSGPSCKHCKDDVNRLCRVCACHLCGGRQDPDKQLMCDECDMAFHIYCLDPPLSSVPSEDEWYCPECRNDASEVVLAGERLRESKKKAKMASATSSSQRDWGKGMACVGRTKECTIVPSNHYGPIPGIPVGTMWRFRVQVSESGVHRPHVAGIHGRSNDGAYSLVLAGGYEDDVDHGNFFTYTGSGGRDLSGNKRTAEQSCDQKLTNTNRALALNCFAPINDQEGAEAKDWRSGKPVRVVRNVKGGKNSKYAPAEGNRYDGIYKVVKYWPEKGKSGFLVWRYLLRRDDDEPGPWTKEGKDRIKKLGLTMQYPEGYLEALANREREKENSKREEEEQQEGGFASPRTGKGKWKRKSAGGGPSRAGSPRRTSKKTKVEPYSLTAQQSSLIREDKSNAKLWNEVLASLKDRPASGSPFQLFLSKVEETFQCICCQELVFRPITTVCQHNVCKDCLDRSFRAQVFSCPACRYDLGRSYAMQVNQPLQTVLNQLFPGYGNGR
DSG3 Ab inh: human desmoglein-3 autoantibody binding inhibition; P32926; binding (percent of control), % at 10 µM; AID 588358; DSG3-coupled beads, scFv-anti-DSG3-GFP binding, flow cytometry; stronger effect = lower value; 0.48% of 310,000 active;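 active means binding more than 3 SD below its plate's average and above zero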;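 further: hits lower antibody fragment binding to DSG3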
SUMO1-SIM PPI: SUMO1-SIM interaction modulation; P63165; SUMO1 binding to a labelled peptide, TR-FRET, 1 h; inhibition, % at 20 µM; 0.33% of 360,000 active; in the data active means inhibition above about 37%
An asterisk follows results filed as active; · = not tested or not shown. An excerpt weighted towards active compounds, which were near 2.5% of everything screened.

SMILES	DNMT1 inh	MBD2 DNA inh	NS3 helicase inh	UHRF1 binding	DSG3 Ab inh	SUMO1-SIM PPI
O=C(NCc1ccccn1)c1ccc(-c2ccccc2)cc1	1.9	1.7	1.2	0.2	100.0	4.8
CCOC(Cn1cc([N+](=O)[O-])c(=O)[nH]c1=O)OCC	3.4	-2.0	·	-3.5	121.2	-16.1
CC(=O)Nc1ccc(NC(=O)CSc2ccc(-c3ccc4c(c3)OCO4)nn2)cc1	11.2	-4.4	10.2	0.0	60.2*	-2.5
COc1cc(N=c2ssnc2Cl)cc(OC)c1	-5.2	-1.1	1.4	-8.3	62.1*	-2.0
CCOCCCn1c(=NC(C)=O)c(C#N)cc2c(=O)n3cccc(C)c3nc21	22.4	-3.0	9.2	-2.1	99.0	7.7
Oc1ccccc1C1=Nc2nc3ccccc3n2C(c2ccccc2)C1 (stereo not given)	-5.9	0.0	-1.0	-0.8	103.4	-2.7
Cc1ccc(NC(=O)C2CCN(S(=O)(=O)c3c(C)noc3C)CC2)cc1C	2.2	-1.6	-5.5	6.1	99.6	1.6
N/C(=N\OC(=O)/C=C/c1ccccc1)c1ccccn1	-3.3	2.9	1.1	24.1*	97.4	-7.3
CCC(C)[C@H]1CNC(=O)C(=O)N1CC1CCCCC1 (stereo not given in full)	·	0.8	·	3.0	·	46.6*
CNc1oc(-c2ccccc2)nc1S(=O)(=O)c1ccc(C)cc1	-1.6	11.8	-6.7	3.6	·	1.2
O=C1/C(=C/c2cccnc2)CC/C1=C\c1cccnc1	5.2	-2.2	-3.0	40.1*	105.4	-30.7
O=C(Cn1c(=O)oc2cc(S(=O)(=O)N3CCCC3)ccc21)N1CCN(C2CCCCC2)CC1	-0.5	-1.9	4.3	1.2	102.9	-4.2
C/C(=N/NC(=O)c1cc(O)c(O)c(O)c1)c1ccc([N+](=O)[O-])cc1	11.2	4.7	20.2	21.9*	97.2	-16.2
CC(=O)c1ccccc1NS(=O)(=O)c1cccc2nsnc12	51.1*	-1.3	-1.1	4.7	106.6	-17.2
CCCCN(CC)CCCNC(=O)c1cc2c(-c3ccc(OC)c(OC)c3)nn(C)c2s1	-3.0	11.8	-52.8	23.6*	121.5	8.0
Cc1ccc(C(=O)NNC(=O)CSc2nc(N)cc(N)n2)cc1	2.3	-4.9	5.7	-0.6	98.4	-0.2
N#Cc1cccc(NC(=O)CSc2ccc3c4c(cccc24)C(=O)c2ccccc2-3)c1	82.2*	-2.9	2.3	-6.9	179.8	-14.5
CCOC(=O)c1cnc(-c2ccccc2)nc1N	4.1	0.0	0.5	1.1	100.4	-3.1
CC[C@@]1(C(=O)OC)N[C@H](CN(C)C(=O)Nc2ccc(OC)cc2)[C@@H]2C(=O)N(C)C(=O)[C@@H]21	-1.6	10.6	·	22.2*	92.5	-1.0
Fc1ccc(CSc2nnc(CN3CCOCC3)n2-c2ccccc2)c(Cl)c1	4.4	-1.1	5.1	42.9*	99.0	0.5
Cc1ccc(NS(=O)(=O)c2ccc3c(c2)NC(=O)CCS3)c(Br)c1	0.9	1.4	-7.5	29.1*	·	4.3
COc1ccc(-c2nc3c(Cl)cc(C(F)(F)F)cn3c2Cc2cccc(F)c2)cc1OC	-21.0	2.8	·	24.8*	·	-2.3
O=C(C1CC12CCCC2)N1CCC(CO)(Cc2ccccc2Cl)CC1 (stereo not given)	0.1	3.7	-2.4	45.0*	102.7	-1.5
Cc1cc(=O)n2nc(N3CCC(C(=O)N4CCN(c5ccccc5)CC4)CC3)sc2n1	-0.2	3.4	-0.9	-0.9	114.1	4.3
O=C(c1ccccc1)N(NC(=O)C(O)(c1ccccc1)c1ccccc1)c1cccc(F)c1	1.1	3.2	-19.0	3.4	97.5	0.4
CCOC(=O)c1ccc(NC(=O)NNC(=O)CCc2ccc(OC)cc2)cc1	1.2	-5.4	5.9	0.0	99.5	1.8
Cc1ccoc1C(=O)NCCNC(=O)c1occc1C	1.4	0.6	·	-0.9	92.4	7.3
CCOC(=O)N1CCC(NC(=O)c2cc3c(-c4ccc(Cl)cc4)nn(C)c3s2)CC1	-14.3	1.8	-1.2	1.0	91.2*	73.1*
COc1ccc(C(=O)N2CCCCC2c2cc(C(=O)NCc3cccnc3)no2)cc1 (stereo not given)	-0.9	1.9	·	-0.6	·	-2.0
COCCNCC1C(Oc2ccc(Cl)cc2)C(=O)N1c1ccccc1C (stereo not given)	1.5	-3.2	-3.8	4.0	105.8	0.1
